# Most compounds without a hit are left out; they make up all but 2.8% or so of the library.
# PAFAH1B2 inh: inhibitors of human PAFAH1B2; P68402; recombinant PAFAH1B2, FP-rhodamine activity probe, fluorescence polarization; inhibition, % at 3.39 µM; 1.2% of 340,000 active;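 active = inhibition above the mean of all tested compounds plus 3 SD, cut at about 24% in these data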
# ASAP1 GAP inh: inhibitors of human ASAP1 ArfGAP activity; Q9ULH1; ASAP1-stimulated ARF1 GTP hydrolysis, GDP FP detection; inhibition, % at 16.5 µM; 0.19% of 360,000 active; in the data active = inhibition above about 25%
# ARFGAP1 inhibitor: rat ARFGAP1 inhibition; Q62848; Arfgap1-stimulated ARF1 GTP hydrolysis, GDP FP detection; inhibition, % at 16.5 µM; 0.26% of 360,000 active; AID 651572;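 active = inhibition above a per-plate limit, mean inhibition of low control wells plus 3 SD, cut at about 25% in these data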
#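 Material: rat Arfgap1 GAP domain (His6, aa 1-136), purified enzyme. Also added: human ARF1(Δ1-17)-GTP substrate. Compound dosing: 16.5 µM single point, 1.26% DMSO. Timing: enzyme reaction 120 min at 25 °C after 20 min preincubation. Signal: GDP detection by fluorescence polarization. Read-out basis: percent inhibition of GAP-stimulated GDP formation, scaled between DMSO and no-Arfgap1 medians.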
# PAFAH2 inh: PAFAH2 (human) inhibition | recombinant PAFAH2, FP-rhodamine activity probe, fluorescence polarization | inhibition, % at 3.39 µM | 0.99% of 340,000 active | AID 492956;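 active = inhibition above the mean over all tested compounds plus 3 SD, cut at about 30% in these data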;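 also: inhibitors block probe labeling of enzyme so polarization drops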
# pPAFAH inh: inhibitors of human plasma PAF acetylhydrolase (pPAFAH); inhibition, % at 3.39 µM; 1.5% of 330,000 active; recombinant pPAFAH, FP-rhodamine probe fluorescence polarization;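 active = inhibition above the mean inhibition across the screen plus 3 SD, cut at about 25% in these data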;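 also: inhibitors block binding of the rhodamine activity-based probe so polarization drops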
# Target sequence (Q13093 whole entry, looked up): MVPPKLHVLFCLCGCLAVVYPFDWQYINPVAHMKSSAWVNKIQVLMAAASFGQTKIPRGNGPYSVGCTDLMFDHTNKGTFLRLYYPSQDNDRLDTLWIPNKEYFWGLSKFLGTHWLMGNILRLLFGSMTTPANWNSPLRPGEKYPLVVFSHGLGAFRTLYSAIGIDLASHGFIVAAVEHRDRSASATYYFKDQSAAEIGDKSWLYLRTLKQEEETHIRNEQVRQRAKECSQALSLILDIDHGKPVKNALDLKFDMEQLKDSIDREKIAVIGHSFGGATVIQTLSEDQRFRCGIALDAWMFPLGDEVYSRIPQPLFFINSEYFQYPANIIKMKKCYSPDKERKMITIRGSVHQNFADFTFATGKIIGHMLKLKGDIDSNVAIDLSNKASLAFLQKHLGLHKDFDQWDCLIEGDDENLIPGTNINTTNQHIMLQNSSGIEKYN
# PAFAH1B3 FP inh: inhibitors of human PAFAH1B3; Q15102; inhibition, % at 3.39 µM; 0.28% of 340,000 active; recombinant PAFAH1B3, FP-rhodamine probe, fluorescence polarization;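 active = inhibition above the screen-wide average of all tested compounds plus 3 SD, cut at about 25% in these data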
# Target sequence (Q15102 whole entry, looked up): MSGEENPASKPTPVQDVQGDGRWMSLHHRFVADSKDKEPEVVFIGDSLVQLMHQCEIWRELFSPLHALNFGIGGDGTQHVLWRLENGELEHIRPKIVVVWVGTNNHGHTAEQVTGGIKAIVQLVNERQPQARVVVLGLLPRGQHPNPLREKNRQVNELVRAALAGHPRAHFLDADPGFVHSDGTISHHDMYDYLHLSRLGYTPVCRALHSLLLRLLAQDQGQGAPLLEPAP
# pPAFAH FP conf: pPAFAH (human) inhibition, confirmed. 72% of 2,300 active. AID 463230. inhibition, % at 3.39 µM. shares compounds with pPAFAH inh. recombinant pPAFAH, FP-Rh probe fluorescence polarization;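 active = mean inhibition of the triplicate above the hit cutoff set for the earlier primary screen, cut at about 25% in these data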
# Numbers stand for hits; n = inactive; x = not tested or not shown.
SMILES,PAFAH1B2 inh,ASAP1 GAP inh,ARFGAP1 inhibitor,PAFAH2 inh,pPAFAH inh,PAFAH1B3 FP inh,others
CC(C)N(C(=O)[C@H]1C[C@H](CC(=O)NCC23CC4CC(CC(C4)C2)C3)C(=O)N2CCc3c([nH]c4ccc(Cl)cc34)[C@]12C)C(C)C,n,n,n,n,n,n,
O=C(C1CCCN(S(=O)(=O)c2cc(Cl)ccc2Cl)C1)N1CCOCC1 (stereo unspecified),n,n,n,n,n,n,
CC1CCc2c(sc(NC(=O)c3cccn3C)c2C(N)=O)C1 (stereo unspecified),n,n,n,n,29,n,
Cc1ccc(S(=O)(=O)N[C@H](C(=O)OCC(=O)N2N=C(c3ccc(Cl)cc3)CC2c2ccco2)C(C)C)cc1 (stereo partly specified),n,n,n,n,40,n,pPAFAH FP conf=n
Cc1ccsc1C(=O)N1CCC1(C)C(=O)NCC(C)(C)C (stereo unspecified),x,n,n,x,x,x,
COC(=O)c1c(-c2ccccc2)csc1NC(=O)c1ccco1,n,n,n,n,n,n,
O=C(O)c1ccc(-c2ccc(/C=N/Nc3ccc([N+](=O)[O-])cc3)o2)cc1,n,n,n,n,47,n,pPAFAH FP conf=38
COc1cc(CNCCc2ccc(S(N)(=O)=O)cc2)ccc1OCc1ccc(Cl)cc1,n,n,n,n,n,n,
Oc1c(Br)cc(C=Nc2ccc3nc(-c4ccccc4)[nH]c3c2)c(O)c1Br,x,n,n,x,44,x,pPAFAH FP conf=35
O=C(CCN1C(=O)/C(=C/c2ccco2)SC1=S)Nc1ccc(O)cc1C(=O)O,n,n,n,n,x,n,
CCOc1ccc(-c2ccc(/C=C3/C(=N)N4C(C)=CSC4=NC3=O)o2)c([N+](=O)[O-])c1,n,n,n,n,45,n,pPAFAH FP conf=37
CC(C(=O)O)N1C(=O)/C(=C/C=C/c2ccco2)SC1=S (stereo unspecified),n,n,n,50,76,26,pPAFAH FP conf=46
O=[N+]([O-])c1ccc(N=Nc2c(Cl)cc(O)cc2Cl)cc1,n,n,n,n,46,n,pPAFAH FP conf=39
CCOC(=O)Cc1cc(=O)n2[nH]cc(-c3cccc(Br)c3)c2n1,n,n,n,31,31,n,
Cc1ccccc1OCC(=O)N(Cc1ccco1)c1c(N)n(Cc2ccccc2)c(=O)[nH]c1=O,n,n,n,n,n,n,
CCOc1ccccc1CNC(=O)C(C)n1nc(C)c2c(C)n(-c3ccccc3)nc2c1=O (stereo unspecified),n,n,n,n,58,n,pPAFAH FP conf=n
O=C(COC(=O)c1c2c(nc3ccccc13)/C(=C/c1cccc([N+](=O)[O-])c1)CCC2)NC1CCS(=O)(=O)C1 (stereo unspecified),n,n,n,n,37.6,n,pPAFAH FP conf=43.9
Cc1ccc(-n2nc3ccc(N)cc3n2)cc1,n,n,n,n,n,n,
Cc1ccc(NS(=O)(=O)c2ccc(CCC(=O)O)cc2)cc1,n,n,n,n,34,n,
Cc1ccc(S(=O)(=O)Oc2ccc(/C=C3\C(=N)N4N=C(S(C)(=O)=O)SC4=NC3=O)cc2)cc1,60,n,n,n,n,n,
Cc1cc(C)n(-c2ccc(C(=O)OCC(=O)Nc3ccccc3[N+](=O)[O-])cc2)n1,n,n,n,n,n,n,
CC1CCCCC1NC(=O)c1cccc(N2C(=O)C3C4C=CC(C4)C3C2=O)c1 (stereo unspecified),n,n,n,n,n,n,
CC(=O)c1ccccc1NC(=O)CN1C(=O)NC2(CCCCCCC2)C1=O,n,n,n,n,x,n,
C[C@H]1CN([C@@H](C)CO)C(=O)CCCn2cc(nn2)CO[C@@H]1CN(C)S(=O)(=O)c1ccc(Oc2ccccc2)nc1,x,n,n,x,x,x,
CC(=O)NCCNc1nc2cc(-c3cccc(C(F)(F)F)c3)sc2c(=O)n1C,x,n,n,x,x,x,
SMILES,PAFAH1B2 inh,ASAP1 GAP inh,ARFGAP1 inhibitor,PAFAH2 inh,pPAFAH inh,PAFAH1B3 FP inh,others
CC(NC(=O)c1cc(S(=O)(=O)N2CCCC2)cn1C)c1ccccc1 (stereo unspecified),n,n,n,n,n,n,
Cc1cccc(C)c1NC(=O)C(c1cccc2ccccc12)n1c(=O)c(-c2cc3ccccc3[nH]2)nc2ccccc21 (stereo unspecified),x,n,n,x,x,x,
COc1cccc(NC(=O)CN(C)C(=O)c2cc(-c3ccco3)nc3ccccc23)c1,n,n,n,n,n,n,
Cc1ccccc1CC(=O)N1CCCC1,n,n,n,n,n,n,
Cc1cc(C)c2c(=O)n3c(nc2c1)C(Cc1ccccc1)NC(=O)c1cccnc1-3 (stereo unspecified),x,n,n,x,x,x,
Cc1cc(NC(=O)c2ccc(NC(=O)C(C)C)cc2)no1,n,n,n,n,41,n,pPAFAH FP conf=n
N#C/C(=C\c1ccc(O)c(O)c1)C(=O)c1ccc(O)c(O)c1,54,n,n,79,93,38,pPAFAH FP conf=85
COc1ccc(-c2cn(CCC(=O)NCc3ccc(C)cc3)c(CCN)n2)cc1,n,n,n,n,n,n,
O=C(CN1C(=O)/C(=C\c2ccco2)SC1=S)Nc1ccc(O)cc1C(=O)O,n,n,n,n,42,n,pPAFAH FP conf=n
N#CC1=C(N)n2c(s/c(=C\c3ccco3)c2=O)=C(C#N)C1c1ccco1 (stereo unspecified),n,n,n,n,53,n,pPAFAH FP conf=n
Cc1cccc(-c2oc3ccc(-c4ccc5c(c4)OCO5)cc3c2/C=C/c2ccc(N)cc2)c1,n,x,x,n,n,n,
O=C(/C=C/c1ccc(O)c([N+](=O)[O-])c1)c1ccc2ccccc2c1,29,n,n,44,32,n,
CCc1nc2c(OCCOc3ccc(F)cc3)cccn2c1N(C=O)Cc1ccc(OC)cc1,x,n,n,x,x,x,
Cn1c(NCC2CCCCC2)nc2cc(-c3ccsc3)sc2c1=O,x,n,n,x,x,x,
COCC(=O)OCC(=O)Nc1ccccc1-c1ccccc1,n,n,n,n,n,n,
Oc1c(Br)cc(Br)cc1CNc1cccc2cccnc12,n,n,n,n,61,28,pPAFAH FP conf=n
COc1ccc(-c2ccc3c(c2)S(=O)(=O)c2cccc(C(=O)N4CCN(c5ccc(Cl)cn5)CC4)c2C3=O)cc1OC,n,n,n,62,36,n,pPAFAH FP conf=49
CC(=O)C(C(C)=O)c1c(Cl)c(O)c(O)c2c(C(=O)c3ccccc3)coc12,n,n,n,n,59,n,pPAFAH FP conf=45
CNC(=O)OC1CC2CC1[C@H]1CCCCN1C2=O (stereo partly specified),x,n,n,x,x,x,
CC(Sc1ccc(Cl)cc1)C(=O)Nc1ccc2c(c1)OCO2 (stereo unspecified),n,n,n,n,n,n,
Oc1ccc(N=Nc2ccccc2-c2nn[nH]n2)c(O)c1,n,n,n,41,83,40,pPAFAH FP conf=46
O=C(CCCN1C(=O)/C(=C/c2ccco2)SC1=S)Nc1ccccc1C(=O)O,n,n,n,n,65,n,pPAFAH FP conf=n
O=C(Nc1ccc(Oc2ccccc2)cc1)C1CCN(c2c3c(nc4ncnn24)CCC3)CC1,n,n,n,n,76,n,pPAFAH FP conf=75
O=C(O)C(c1ccccc1)N1C(=O)/C(=C\c2ccc(-c3ccc(Br)cc3)o2)SC1=S (stereo unspecified),n,n,n,n,x,n,
Cc1cccc(NC(=O)C2CCN(S(=O)(=O)c3ccc(Cl)cc3)CC2)n1,29,n,n,n,n,n,
CCNC(=O)C1(C)CCN(C(=O)c2ccc(OC)cc2OC)C1 (stereo unspecified),x,n,n,x,x,x,
CN(C(=O)COC(=O)c1cc([N+](=O)[O-])ccc1N1CCOCC1)C1CCCCC1,x,n,n,x,x,x,
COc1ccc(/C=C2\CCc3ccccc3C2=O)cc1O,n,n,n,n,n,n,
